Screening data as filed in PubChem.
In the library only some 2.3% were active in any assay of this set; here they are far more common.
TRPC6 act = mouse TRPC6 channel activation; Q61143; HEK293-TRPC6 membrane potential dye fluorescence; active compounds read high; B-score at 10 µM; 0.13% of 310,000 active;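 active = B-score of the integrated fluorescence ratio above library mean plus 3 SD, and starting fluorescence ratio within library mean plus 5 SD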;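 note: higher score means more depolarization so channel activation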
Target sequence (Q61143 whole entry, looked up): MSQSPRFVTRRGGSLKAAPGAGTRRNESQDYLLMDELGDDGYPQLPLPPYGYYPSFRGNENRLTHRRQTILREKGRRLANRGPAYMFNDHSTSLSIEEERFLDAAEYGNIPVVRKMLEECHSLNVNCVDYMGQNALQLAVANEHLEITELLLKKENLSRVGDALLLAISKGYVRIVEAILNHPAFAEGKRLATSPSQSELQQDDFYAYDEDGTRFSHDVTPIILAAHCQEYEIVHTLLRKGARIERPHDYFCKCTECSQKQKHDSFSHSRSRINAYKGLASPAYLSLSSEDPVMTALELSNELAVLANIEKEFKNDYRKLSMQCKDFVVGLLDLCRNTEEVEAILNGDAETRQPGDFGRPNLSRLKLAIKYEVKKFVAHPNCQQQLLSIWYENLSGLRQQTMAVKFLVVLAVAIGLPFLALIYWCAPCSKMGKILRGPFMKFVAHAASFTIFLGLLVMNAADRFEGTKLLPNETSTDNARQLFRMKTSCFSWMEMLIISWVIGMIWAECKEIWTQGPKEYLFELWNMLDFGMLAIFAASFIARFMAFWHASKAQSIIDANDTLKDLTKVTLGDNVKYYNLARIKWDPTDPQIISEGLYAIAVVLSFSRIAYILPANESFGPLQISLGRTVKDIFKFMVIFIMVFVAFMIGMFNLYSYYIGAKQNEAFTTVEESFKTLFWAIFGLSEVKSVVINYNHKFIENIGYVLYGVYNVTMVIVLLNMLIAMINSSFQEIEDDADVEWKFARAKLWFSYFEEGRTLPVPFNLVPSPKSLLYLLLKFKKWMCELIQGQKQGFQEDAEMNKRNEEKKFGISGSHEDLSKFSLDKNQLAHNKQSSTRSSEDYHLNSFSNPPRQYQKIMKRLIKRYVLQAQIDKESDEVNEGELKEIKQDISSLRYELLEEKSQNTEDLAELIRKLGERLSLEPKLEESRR
TRPC4 potent = allosterically enhances the mouse TRPC4 cation channel | Q9QUQ5 | AID 2227 | HEK293 TRPC4beta/mu-opioid, DAMGO EC20, Fluo-4 Ca2+ flux; active compounds read high | B-score at 10 µM | 0.42% of 310,000 active;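 active = B-score of calcium response area above 5 SD of library B-scores, with initial fluorescence ratio within 5 SD of library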;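 note: B-score of integrated fluorescence ratio over time as area under calcium response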
TRPC6 inh = inhibitors of mouse TRPC6 channel. Q61143. HEK293-TRPC6, membrane potential dye, ACh-evoked depolarization; active compounds read low. B-score at 10 µM. 1.1% of 310,000 active. AID 2553;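 active = B-score under library mean minus 3 SD, initial fluorescence not abnormally high, positive integrated signal ratio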;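 note: B-score derived from integrated fluorescence ratio over the kinetic read; more negative B-score means stronger inhibition of depolarization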
TRPC4 agonist = activators of mouse TRPC4 channel | B-score at 10 µM | Q9QUQ5 | 0.49% of 310,000 active | AID 2237 | HEK293 TRPC4beta/mu-opioid, Fluo4 calcium fluorescence; active compounds read high;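 active = B-score above 5 SD of library B-scores, and initial fluorescence ratio not above library mean plus 5 SD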;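 note: positive B-score marks a calcium rise read as TRPC4 activation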
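Assay system: HEK293 cells stably co-expressing mouse TRPC4beta and mu-opioid receptor / Timing: Fluo4 dye loading 45 min at room temperature, 110 s recording / Signal: Fluo4 calcium-sensitive dye fluorescence, kinetic, 1 Hz baseline / Read-out: integrated baseline-normalised fluorescence ratio, converted to per-well B score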
TRPC4 inh = inhibitors of mouse TRPC4 channel; Q9QUQ5; AID 2247; HEK293 TRPC4beta/mu-opioid, DAMGO-evoked Fluo4 calcium flux; active compounds read low; 0.39% of 300,000 active; B-score at 10 µM;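 active = B-score over 3 SD under the library average, no early fluorescence shift, positive overall ratio signal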
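System: stable TRPC4beta/mu-opioid receptor HEK293 cells; Dosing: single-point compound dosing; Measured by: Fluo4 Ca2+ flux fluorescence; Read-out basis: per-well B score of integrated baseline-normalized Fluo4 ratio.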
* hit, by the source's call; i = inactive.

SMILES	TRPC6 act	TRPC4 potent	TRPC6 inh	TRPC4 agonist	TRPC4 inh
CC(=O)Nc1ccc(Nc2nc(C)nc3c2oc2ccccc23)cc1	i	i	i	i	i
CCCCCCOc1ccc(/C(C)=N/NC2=NCCN2)cc1[N+](=O)[O-]	i	i	i	i	i
COc1ccc2nc(/N=C(\N)NC(=O)C(C)(C)C)nc(C)c2c1	i	i	i	i	i
CC1CCCCC12NC(=O)N(CC(=O)Nc1ccc(N3CCOCC3)cc1)C2=O (stereo not given)	i	i	i	i	i
Cc1cccc(NC(=S)N2CCC(NC(=O)c3ccco3)CC2)c1	i	i	i	i	i
CN(C)C(=O)COC(=O)c1ccccc1NC(=O)c1ccco1	i	i	i	i	i
CN1CCCN(S(=O)(=O)c2cccc(Cl)c2Cl)CC1	i	i	i	i	i
Cc1cc2[nH]c3ccccc3c2c(C)n1	i	i	i	i	-7*
Cc1nonc1C1CCCN1C(=O)c1cc(COc2ccc(F)cc2Cl)on1 (stereo not given)	i	i	i	i	i
CCC(C)NC(C(=O)Nc1ccc(Cl)c([N+](=O)[O-])c1)c1ccccc1 (stereo not given)	i	i	i	i	-7*
Cc1ccc(C)c(-n2cc(CN3CCCN(C=O)CC3)c(-c3ccccc3)n2)c1	i	i	i	72*	i
Cc1nc(NCc2ccccn2)c2ccccc2n1	i	i	i	i	i
COc1ccc(CCNC(=O)CCc2cn(C)c3ccccc23)c(OC)c1OC	i	i	i	i	i
COc1ccc(CCNc2ccc(C(CC(N)=O)NC(=O)c3cc(OC)ccc3OC)cc2[N+](=O)[O-])cc1 (stereo not given)	i	i	i	i	i
COC(=O)CSc1nnc(-c2sc3cc(OC)ccc3c2Cl)n1C	i	i	i	i	-6*
COc1ccc(CNC(=O)CN2C(=O)CCSc3ccc(S(=O)(=O)N4CCCC4)cc32)cc1	i	i	i	i	i
CCc1cccc(CC)c1NC(=S)NCC(c1cccnc1)N(C)C (stereo not given)	i	i	i	79*	i
COCCNC(=O)C(c1ccccc1)N(Cc1cccs1)C(=O)Cn1nnc2ccccc21 (stereo not given)	i	i	i	i	i
c1ccc(CN2CCN(c3nc(N4CCOCC4)c4ccccc4n3)CC2)cc1	i	i	-5.5*	i	i
COCCn1c(SCc2cccc([N+](=O)[O-])c2)nc2ccccc2c1=O	i	i	i	i	-6*
Cc1cc(=O)n2[nH]c(N)c(N=Nc3ccccc3)c2n1	i	i	i	i	i
COc1cc(CN2CCC(CO)(CCOc3ccccc3)CC2)cc(OC)c1	i	i	i	i	-5*
C#CCOCCOCCOCCNc1nc(N2CCN(C(=O)[C@H]([C@@H](C)CC)n3cc([C@@H](N)CO)nn3)CC2)nc(N2CCN(C(=O)[C@H]([C@@H](C)CC)n3cc([C@@H](N)Cc4ccc(O)cc4)nn3)CC2)n1	i	i	i	i	i
CCCNCc1cc(Br)ccc1OCC(=O)NCCc1ccccc1	i	i	i	i	-6*
COc1ccccc1N1CCN(Cc2cc(=O)c(OCC(=O)NC3CCCC3)co2)CC1	i	108*	i	i	i
SMILES	TRPC6 act	TRPC4 potent	TRPC6 inh	TRPC4 agonist	TRPC4 inh
CN(C)/C=N/S(=O)(=O)c1ccc(Cl)c(Cl)c1	i	i	i	i	i
COc1ccc(CN(CC(=O)NCc2ccco2)C(=O)CNS(=O)(=O)c2ccc(C)cc2)cc1	i	i	i	i	i
CCCCN(CC)CCNC(=O)C1CCCN(S(=O)(=O)c2cccc3nsnc23)C1 (stereo not given)	i	i	i	73*	i
O=C(Nc1cccc2ncccc12)c1cccc(Br)c1	i	14*	i	i	i
O=C(COc1ccc2c3c(c(=O)oc2c1)CCCC3)N[C@@H](Cc1ccccc1)C(=O)O	i	i	i	i	i
Cc1ccc(-c2nnc(-c3cc(C)on3)o2)cc1	i	i	i	i	i
N=c1c2c(-c3ccccc3)c(-c3ccccc3)n(Cc3ccco3)c2ncn1Cc1ccco1	i	i	i	46*	i
